Measured values reported in ChEMBL document CHEMBL3286182, “4-aminoquinolone piperidine amides: noncovalent inhibitors of DprE1 with long residence time and potent antimycobacterial activity” (J Med Chem, 2014).
Values after ≈ are worked out from the molar mass of the structure shown. Active and inactive are the calls of the source. The calls are words filed in the database; no cut-off is given here.

Key:
Haemophilus influenzae [1] = assay: Antimicrobial activity against Haemophilus influenzae ARC158 at 100 uM; type: functional, organism-based
How it was run: (§1)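 Nonmycobacterial panel of Candida albicans, Gram-negative and Gram-positive pathogens.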

[2] = system: Mycolicibacterium smegmatis; assay: Antimicrobial activity against Mycobacterium smegmatis ATCC 607 at 100 uM; type: functional, organism-based
[3] = Fraction unbound in human plasma at 20 uM after 18 hrs by equilibrium dialysis method; type: ADME, cell-free
[4] = system: Mycobacterium tuberculosis; assay: Antimycobacterial activity against Mycobacterium tuberculosis H37Rv after 5 days by standard microdilution method; type: functional; conditions: 120 h
Haemophilus influenzae [5] = assay: Antimicrobial activity against Haemophilus influenzae ARC446 at 100 uM; type: functional, organism-based; how it was run: as §1
[6] = Permeability of the compound from basolateral to apical side in human Caco2 cells; type: ADME, cell-based; conditions: Caco-2, read-out: permeability
[7] = Octanol-water partition coefficient, log D of the compound by shake-flask method; type: physicochemical
[8] = Cytotoxicity against human A549 cells after 72 hrs by resazurin based fluorescence assay; type: cell-based; conditions: read-out: MIC
How it was run: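 Cytotoxicity read as MMIC, the MIC on the A549 cell line.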

Cytochrome P450 2D6 = Cytochrome P450 2D6 (Homo sapiens, UniProt P10635); assay: Inhibition of CYP2D6 (unknown origin); type: ADME
How it was run: (§2)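 CYP inhibition IC50 measured on isoforms CYP3A4, CYP2D6, CYP2C9, CYP2C19 and CYP1A2.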

[9] = system: Mycobacterium tuberculosis; assay: Antimycobacterial activity against Mycobacterium tuberculosis H37Rv under hypoxic condition after 6 days by resazurin assay; type: functional; conditions: 144 h
[10] = Intrinsic clearance in human liver microsomes at 1 uM up to 30 mins by LC-MS/MS analysis; type: ADME; conditions: read-out: CLH
[11] = Inhibition of Mycobacterium smegmatis recombinant DprE1 using farnesylphosphoryl-beta-D-ribofuranose as substrate assessed as conversion of amplex red to resorufin after 30 mins; set-up: species or system Mycolicibacterium smegmatis
How it was run: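 Msm DprE1 (thioredoxin-6His fusion of Msm Rv3790) at 75 nM, preincubated 30 min with 10 μM FAD. Buffer: 50 mM glycylglycine pH 8.5, 200 mM potassium glutamate, 0.002% Brij-35, 2% DMSO, 25 °C. Started with 300 μM farnesylphosphoryl-β-D-ribofuranose, 0.01 mg/mL HRP and 50 μM Amplex Red.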

[12] = system: Mycolicibacterium smegmatis; assay: Time dependent inhibition of Mycobacterium smegmatis recombinant DprE1 using farnesylphosphoryl-beta-D-ribofuranose as substrate assessed as conversion of amplex red to resorufin at 4.6 to 3333 nM
How it was run: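 Coupled fluorescence assay at 25 °C with 75 nM recombinant Msm DprE1 (wild type or Y321H) in 50 mM glycylglycine pH 8.5, 200 mM potassium glutamate, 10 μM FAD, 0.002% Brij-35, 2% DMSO. Enzyme preincubated 30 min, then started with 300 μM FPR, HRP and 50 μM Amplex Red. Progress curves followed over 0−40 min, with background subtracted.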

[13] = Solubility of the compound in 0.1 M phosphate buffer at pH 7.4 after 24 hrs by UV and MS analysis; type: physicochemical
Cytochrome P450 1A2 = molecular target: T1, Cytochrome P450 1A2 (Homo sapiens, UniProt P05177); assay: Inhibition of CYP1A2 (unknown origin); type: ADME; how it was run: as §2
T1 sequence (P05177 whole entry): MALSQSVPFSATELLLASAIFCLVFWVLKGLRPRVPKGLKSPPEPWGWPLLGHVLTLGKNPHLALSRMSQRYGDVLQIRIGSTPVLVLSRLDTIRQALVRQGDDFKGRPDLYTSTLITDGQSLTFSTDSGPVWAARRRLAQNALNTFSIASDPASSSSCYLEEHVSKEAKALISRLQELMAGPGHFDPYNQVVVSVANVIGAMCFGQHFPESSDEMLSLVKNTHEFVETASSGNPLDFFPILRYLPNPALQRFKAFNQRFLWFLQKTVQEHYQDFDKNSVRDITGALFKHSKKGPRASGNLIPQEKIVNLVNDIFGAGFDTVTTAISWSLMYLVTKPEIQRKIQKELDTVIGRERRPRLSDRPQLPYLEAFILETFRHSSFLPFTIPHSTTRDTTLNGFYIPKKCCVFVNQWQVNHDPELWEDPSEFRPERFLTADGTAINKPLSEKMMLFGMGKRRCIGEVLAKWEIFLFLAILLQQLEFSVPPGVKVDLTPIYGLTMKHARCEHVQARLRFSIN

[14] = system: Mycobacterium tuberculosis; assay: Antimycobacterial activity against Mycobacterium tuberculosis expressing GFP assessed as change bacterial morphology at 30 uM after 5 to 7 days; type: functional, organism-based
How it was run: (§3)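 GFP-expressing Mtb was grown several days in a microfluidic device with 7H9 flow medium. Compound at 30 μM was then flowed in from t = 118 h to t = 284 h, then washed out. Phase and GFP time-lapse images were taken at 1 h intervals to follow growth rate, morphology and lysis of single cells and microcolonies.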

[15] = system: Mycolicibacterium smegmatis; assay: Antimicrobial activity against Mycobacterium smegmatis mc2155 at 100 uM; type: functional, organism-based; conditions: str. MC2 155
Klebsiella pneumoniae = assay: Antimicrobial activity against Klebsiella pneumoniae ARC1865 at 100 uM; type: functional, organism-based; how it was run: as §1
Escherichia coli [16] = assay: Antimicrobial activity against Escherichia coli ARC523 at 100 uM; type: functional, organism-based; how it was run: as §1
Candida albicans = assay: Antimicrobial activity against Candida albicans ARC527 at 100 uM; type: functional, organism-based; how it was run: as §1
[17] = system: Mycobacterium tuberculosis; assay: Antimycobacterial activity against Mycobacterium tuberculosis H37Rv infected in human THP1 cells after 7 days; type: functional, organism-based; conditions: THP-1
Escherichia coli [18] = assay: Antimicrobial activity against Escherichia coli ARC524 at 100 uM; type: functional, organism-based; how it was run: as §1
[19] = system: Mycobacterium tuberculosis; assay: Antimycobacterial activity against Mycobacterium tuberculosis over expressing DprE1 after 5 days by standard microdilution method; type: functional; conditions: 120 h
[20] = system: Mycobacterium tuberculosis; assay: Antimycobacterial activity against Mycobacterium tuberculosis over expressing InhA after 5 days by standard microdilution method; type: functional; conditions: 120 h
Cytochrome P450 2C19 = Cytochrome P450 2C19 (Homo sapiens, UniProt P33261); assay: Inhibition of CYP2C19 (unknown origin); type: ADME; how it was run: as §2
[21] = system: Mycobacterium tuberculosis; assay: Antimycobacterial activity against Mycobacterium tuberculosis expressing GFP assessed as bacterial lysis at 30 uM after 5 to 7 days measured after drug washout; type: functional, organism-based; how it was run: as §3
[22] = system: Mycobacterium tuberculosis; assay: Antimycobacterial activity against Mycobacterium tuberculosis H37Rv at >MIC after 21 to 28 days; type: functional
Pseudomonas aeruginosa [23] = assay: Antimicrobial activity against Pseudomonas aeruginosa ARC545 at 100 uM; type: functional, organism-based; how it was run: as §1
[24] = Inhibition of Mycobacterium smegmatis DprE1 Y321H mutant using farnesylphosphoryl-beta-D-ribofuranose as substrate assessed as conversion of amplex red to resorufin after 30 mins; set-up: species or system Mycolicibacterium smegmatis
How it was run: (§4)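 Recombinant M. smegmatis DprE1 (thioredoxin-6His fusion), wild type or Y321H, 75 nM. Enzyme was preincubated 30 min in FAD assay mix: 50 mM glycylglycine pH 8.5, 200 mM potassium glutamate, 10 μM FAD, 0.002% Brij-35, 2% DMSO. Reaction was started with 300 μM farnesylphosphoryl-β-D-ribofuranose, 0.01 mg/mL HRP and 50 μM amplex red at 25 °C.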

[25] = system: Mycolicibacterium smegmatis; assay: Binding affinity to Mycobacterium smegmatis recombinant DprE1 assessed as dissociation constant
How it was run: (§5)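 Progress curves (fluorescence vs time) recorded at several inhibitor concentrations with 75 nM Msm DprE1 in the FAD/HRP/Amplex Red coupled assay, pH 8.5, 25 °C. A single-step reversible slow-binding model was fitted globally, with vs and vi fitted per concentration and koff and Kiapp shared. Half-life and residence time were derived from koff.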

Cytochrome P450 3A4 = Cytochrome P450 3A4 (Homo sapiens, UniProt P08684); assay: Inhibition of CYP3A4 (unknown origin); type: ADME; how it was run: as §2
[26] = system: Mycobacterium tuberculosis; assay: Antimycobacterial activity against Mycobacterium tuberculosis expressing GFP assessed as reduction of bacterial growth rate at 30 uM after 5 to 7 days; type: functional, organism-based; how it was run: as §3
[27] = Permeability of the compound from apical to basolateral side in human Caco2 cells; type: ADME, cell-based; conditions: Caco-2, read-out: permeability
[28] = system: Mycolicibacterium smegmatis; assay: Binding affinity to Mycobacterium smegmatis recombinant DprE1 assessed as residence time; how it was run: as §5
Streptococcus pneumoniae = assay: Antimicrobial activity against Streptococcus pneumoniae ARC548 at 100 uM; type: functional, organism-based; how it was run: as §1
[29] = system: Mycobacterium tuberculosis; assay: Antimycobacterial activity against Mycobacterium tuberculosis over expressing TopA after 5 days by standard microdilution method; type: functional; conditions: 120 h
[30] = system: Mycobacterium tuberculosis; assay: Antimycobacterial activity against Mycobacterium tuberculosis over expressing PimA after 5 days by standard microdilution method; type: functional; conditions: 120 h
[31] = system: Mycolicibacterium smegmatis; assay: Ratio of IC50 for Mycobacterium smegmatis DprE1 Y321H mutant to IC50 for Mycobacterium smegmatis recombinant wild type DprE1; how it was run: as §4
Cytochrome P450 2C9 = Cytochrome P450 2C9 (Homo sapiens, UniProt P11712); assay: Inhibition of CYP2C9 (unknown origin); type: ADME; how it was run: as §2
[32] = Intrinsic clearance in rat cryopreserved hepatocytes assessed per 10^6 cells at 1 uM up to 120 mins by LC-MS/MS analysis; type: ADME, cell-based, Hepatocyte; conditions: read-out: CLH
Pseudomonas aeruginosa [33] = assay: Antimicrobial activity against Pseudomonas aeruginosa ARC546 at 100 uM; type: functional, organism-based; how it was run: as §1
Staphylococcus aureus = assay: Antimicrobial activity against Staphylococcus aureus ARC517 at 100 uM; type: functional, organism-based; how it was run: as §1
[34] = system: Mycolicibacterium smegmatis; assay: Binding affinity to Mycobacterium smegmatis recombinant DprE1 assessed as half life; how it was run: as §5

Chain of Cytochrome P450 3A4 (P08684 whole entry): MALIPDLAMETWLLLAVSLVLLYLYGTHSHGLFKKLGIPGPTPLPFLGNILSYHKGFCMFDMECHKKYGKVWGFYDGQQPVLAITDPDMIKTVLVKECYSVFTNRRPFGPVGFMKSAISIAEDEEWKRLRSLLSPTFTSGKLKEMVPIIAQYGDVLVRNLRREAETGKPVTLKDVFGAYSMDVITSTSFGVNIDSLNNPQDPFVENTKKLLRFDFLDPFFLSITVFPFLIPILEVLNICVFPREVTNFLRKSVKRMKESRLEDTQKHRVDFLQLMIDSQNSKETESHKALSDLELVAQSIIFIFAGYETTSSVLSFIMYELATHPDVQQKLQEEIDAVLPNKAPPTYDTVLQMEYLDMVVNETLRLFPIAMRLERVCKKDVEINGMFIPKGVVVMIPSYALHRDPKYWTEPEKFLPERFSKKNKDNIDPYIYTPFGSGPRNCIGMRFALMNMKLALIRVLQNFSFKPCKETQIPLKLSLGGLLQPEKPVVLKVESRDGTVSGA
Chain of Cytochrome P450 2C9 (P11712 whole entry): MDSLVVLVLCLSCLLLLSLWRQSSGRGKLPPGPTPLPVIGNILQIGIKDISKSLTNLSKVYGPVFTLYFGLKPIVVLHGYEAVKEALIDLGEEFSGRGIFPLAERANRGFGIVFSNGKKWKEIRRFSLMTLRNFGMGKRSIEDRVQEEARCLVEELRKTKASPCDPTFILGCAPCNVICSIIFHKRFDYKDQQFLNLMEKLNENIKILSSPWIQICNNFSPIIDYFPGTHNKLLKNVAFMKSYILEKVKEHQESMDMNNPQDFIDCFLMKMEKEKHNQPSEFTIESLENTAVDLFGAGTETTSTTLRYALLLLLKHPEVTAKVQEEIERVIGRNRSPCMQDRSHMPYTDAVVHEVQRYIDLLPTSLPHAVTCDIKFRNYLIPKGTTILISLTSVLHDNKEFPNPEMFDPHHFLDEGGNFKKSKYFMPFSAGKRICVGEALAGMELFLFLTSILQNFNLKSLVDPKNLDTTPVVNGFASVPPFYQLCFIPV
Chain of Cytochrome P450 2C19 (P33261 whole entry): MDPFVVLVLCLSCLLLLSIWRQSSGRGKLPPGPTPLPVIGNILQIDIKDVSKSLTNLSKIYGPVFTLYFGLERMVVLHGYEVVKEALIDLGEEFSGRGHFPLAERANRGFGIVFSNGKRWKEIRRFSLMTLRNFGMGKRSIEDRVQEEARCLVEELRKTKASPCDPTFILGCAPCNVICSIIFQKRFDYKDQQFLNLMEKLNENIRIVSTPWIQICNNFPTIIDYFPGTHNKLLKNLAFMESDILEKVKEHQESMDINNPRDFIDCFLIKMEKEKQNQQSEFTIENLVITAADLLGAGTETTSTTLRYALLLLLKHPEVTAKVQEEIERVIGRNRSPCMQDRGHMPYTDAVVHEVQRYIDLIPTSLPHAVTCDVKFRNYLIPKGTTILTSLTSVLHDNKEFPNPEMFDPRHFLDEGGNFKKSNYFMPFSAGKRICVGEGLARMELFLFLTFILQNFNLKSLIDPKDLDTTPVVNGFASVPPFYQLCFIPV
Chain of Cytochrome P450 2D6 (P10635 whole entry, canonical isoform): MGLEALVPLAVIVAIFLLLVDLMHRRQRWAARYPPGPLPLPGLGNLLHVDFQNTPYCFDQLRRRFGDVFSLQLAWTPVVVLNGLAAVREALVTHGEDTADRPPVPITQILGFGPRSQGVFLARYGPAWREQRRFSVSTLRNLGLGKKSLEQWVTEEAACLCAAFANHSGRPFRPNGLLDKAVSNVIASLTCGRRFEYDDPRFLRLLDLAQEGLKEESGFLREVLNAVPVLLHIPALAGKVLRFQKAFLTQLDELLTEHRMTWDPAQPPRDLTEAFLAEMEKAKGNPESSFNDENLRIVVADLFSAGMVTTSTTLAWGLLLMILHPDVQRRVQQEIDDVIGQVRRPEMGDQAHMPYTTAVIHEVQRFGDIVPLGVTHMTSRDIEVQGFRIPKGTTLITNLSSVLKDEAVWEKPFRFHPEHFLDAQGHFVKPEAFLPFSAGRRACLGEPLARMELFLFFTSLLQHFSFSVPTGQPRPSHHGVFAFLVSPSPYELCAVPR

## Cn1ncc(C(=O)N2CCC(Nc3cc(=O)[nH]c4ccc(F)cc34)CC2)c1Cl
Haemophilus influenzae [1]
  Activity: inactive
[2]
  Activity: inactive
[3]
  fraction unbound at 18 h, 20 µM: 0.4
[4]
  MIC: 1.56 µM (≈ 0.63 µg/mL)
Haemophilus influenzae [5]
  Activity: inactive
[6]
  Papp B→A: 13 ×10⁻⁶ cm/s
[7]
  logD: 2
[8]
  MCC at 72 h: > 200 µM
Cytochrome P450 2D6
  INH: > 30 µM
[9]
  IC80: > 100 µM
[10]
  microsomal CLint at 1 µM: < 4.8 µL/min/mg
[11]
  IC50: 0.005 µM
[12]
  inhibition: Active
[13]
  solubility at 24 h: 105 µM (≈ 42.4 µg/mL)
Cytochrome P450 1A2
  INH: > 30 µM
[14]
  Activity: Active
[15]
  Activity: inactive
Klebsiella pneumoniae
  Activity: inactive
Escherichia coli [16]
  Activity: inactive
Candida albicans
  Activity: inactive
[17]
  Activity: Active
Escherichia coli [18]
  Activity: inactive
[19]
  MIC: 100 µM (≈ 40.4 µg/mL)
[20]
  MIC: 1.6 µM (≈ 0.646 µg/mL)
Cytochrome P450 2C19
  INH: > 30 µM
[21]
  Activity: Active
[22]
  MBC: 3.1 µM (≈ 1.25 µg/mL)
Pseudomonas aeruginosa [23]
  Activity: inactive
[24]
  IC50: 9.47 µM
[25]
  Kdiss: 0.00012 s⁻¹
Cytochrome P450 3A4
  INH: > 30 µM
[26]
  Activity: Active
[27]
  Papp A→B: 0.6 ×10⁻⁶ cm/s
[28]
  TIME: 1.98 h
Streptococcus pneumoniae
  Activity: inactive
[29]
  MIC: 0.8 µM (≈ 0.323 µg/mL)
[30]
  MIC: 1.6 µM (≈ 0.646 µg/mL)
[31]
  fold change (FC): 111
Cytochrome P450 2C9
  INH: > 30 µM
[32]
  hepatocyte CLint at 1 µM: 5.6 µL/min/1e6 cells
Pseudomonas aeruginosa [33]
  Activity: inactive
Staphylococcus aureus
  Activity: inactive
[34]
  T1/2: 1.38 h
